Test results from ChEMBL document CHEMBL5058577, “EUbOPEN Chemogenomics Library 2 (Multiplex)” (2022).

Tested on: HEK-293T
Test: Multiplex assay against HEK293T
Format: toxicity, cell-based
Details: human
Outline: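 With compound added, live cells were imaged on a CQ1 microscope at 37°C and 5% CO2; staining with Hoechst33342, BioTracker Green Microtubule Cytoskeleton Dye, MitoTracker Red and Annexin V Alexa Fluor 680 had been done at seeding. The CellPathfinder machine-learning gating scheme split cells into Hoechst high-intensity objects or normal cells, normal cells into healthy, pyknosed or fragmented nuclei, and pyknosed cells into mitotic or apoptotic. The tubulin, mitochondrial-mass and membrane-permeability phenotypes are per cents of healthy-nucleus cells.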

[1] = 12 h, 1 µM, compound concentration 1 uM, replicate 1
[2] = 12 h, 1 µM, compound concentration 1 uM, replicate 2
[3] = 12 h, 10 µM, compound concentration 10 uM, replicate 1
[4] = 12 h, 10 µM, compound concentration 10 uM, replicate 2
[5] = 24 h, 1 µM, compound concentration 1 uM, replicate 1
[6] = 24 h, 1 µM, compound concentration 1 uM, replicate 2
[7] = 24 h, 10 µM, compound concentration 10 uM, replicate 1
[8] = 24 h, 10 µM, compound concentration 10 uM, replicate 2
[9] = 48 h, 1 µM, compound concentration 1 uM, replicate 1
[10] = 48 h, 1 µM, compound concentration 1 uM, replicate 2
[11] = 48 h, 10 µM, compound concentration 10 uM, replicate 1
[12] = 48 h, 10 µM, compound concentration 10 uM, replicate 2

COc1cc(Nc2ncc3c(n2)-c2ccc(Cl)cc2C(c2c(F)cccc2OC)=NC3)ccc1C(=O)O [ALISERTIB]
Population Apoptotic (%) [1]: 38%
Population Fragmented Nuclei (%) [1]: 3%
Population Healthy Nuclei (%) [1]: 88%
Population Hoechst High Intensity Objects (%) [1]: 5%
Population Membrane Permeable-Phenotype (%) [1]: 0%
Population Mitochondria Different-Phenotype (%) [1]: 44%
Population Mitotic Cells (%) [1]: 61%
Population Normal (%) [1]: 94%
Population Pyknosed Nuclei (%) [1]: 7%
Population Tubulin-Different-Phenotype (%) [1]: 46%
Population Apoptotic (%) [2]: 61%
Population Fragmented Nuclei (%) [2]: 7%
Population Healthy Nuclei (%) [2]: 85%
Population Hoechst High Intensity Objects (%) [2]: 7%
Population Mitochondria Different-Phenotype (%) [2]: 69%
Population Mitotic Cells (%) [2]: 38%
Population Normal (%) [2]: 93%
Population Tubulin-Different-Phenotype (%) [2]: 49%
Population Apoptotic (%) [3]: 61%
Population Fragmented Nuclei (%) [3]: 8%
Population Healthy Nuclei (%) [3]: 74%
Population Hoechst High Intensity Objects (%) [3]: 9%
Population Membrane Permeable-Phenotype (%) [3]: 0%
Population Mitochondria Different-Phenotype (%) [3]: 80%
Population Mitotic Cells (%) [3]: 38%
Population Normal (%) [3]: 90%
Population Pyknosed Nuclei (%) [3]: 16%
Population Tubulin-Different-Phenotype (%) [3]: 68%
Population Apoptotic (%) [4]: 88%
Population Fragmented Nuclei (%) [4]: 9%
Population Healthy Nuclei (%) [4]: 72%
Population Hoechst High Intensity Objects (%) [4]: 15%
Population Mitochondria Different-Phenotype (%) [4]: 82%
Population Mitotic Cells (%) [4]: 11%
Population Normal (%) [4]: 84%
Population Pyknosed Nuclei (%) [4]: 17%
Population Tubulin-Different-Phenotype (%) [4]: 54%
Population Apoptotic (%) [5]: 50%
Population Fragmented Nuclei (%) [5]: 10%
Population Healthy Nuclei (%) [5]: 82%
Population Hoechst High Intensity Objects (%) [5]: 3%
Population Membrane Permeable-Phenotype (%) [5]: 0%
Population Mitochondria Different-Phenotype (%) [5]: 25%
Population Mitotic Cells (%) [5]: 50%
Population Normal (%) [5]: 96%
Population Pyknosed Nuclei (%) [5]: 7%
Population Tubulin-Different-Phenotype (%) [5]: 31%
Population Apoptotic (%) [6]: 47%
Population Fragmented Nuclei (%) [6]: 9%
Population Healthy Nuclei (%) [6]: 81%
Population Hoechst High Intensity Objects (%) [6]: 9%
Population Mitochondria Different-Phenotype (%) [6]: 47%
Population Mitotic Cells (%) [6]: 52%
Population Normal (%) [6]: 90%
Population Pyknosed Nuclei (%) [6]: 9%
Population Tubulin-Different-Phenotype (%) [6]: 30%
Population Apoptotic (%) [7]: 54%
Population Fragmented Nuclei (%) [7]: 8%
Population Healthy Nuclei (%) [7]: 74%
Population Hoechst High Intensity Objects (%) [7]: 6%
Population Membrane Permeable-Phenotype (%) [7]: 0%
Population Mitochondria Different-Phenotype (%) [7]: 75%
Population Mitotic Cells (%) [7]: 45%
Population Normal (%) [7]: 93%
Population Pyknosed Nuclei (%) [7]: 16%
Population Tubulin-Different-Phenotype (%) [7]: 64%
Population Apoptotic (%) [8]: 56%
Population Fragmented Nuclei (%) [8]: 12%
Population Healthy Nuclei (%) [8]: 55%
Population Hoechst High Intensity Objects (%) [8]: 34%
Population Membrane Permeable-Phenotype (%) [8]: 1%
Population Mitochondria Different-Phenotype (%) [8]: 86%
Population Mitotic Cells (%) [8]: 43%
Population Normal (%) [8]: 65%
Population Pyknosed Nuclei (%) [8]: 31%
Population Tubulin-Different-Phenotype (%) [8]: 50%
Population Apoptotic (%) [9]: 31%
Population Fragmented Nuclei (%) [9]: 14%
Population Healthy Nuclei (%) [9]: 79%
Population Hoechst High Intensity Objects (%) [9]: 3%
Population Membrane Permeable-Phenotype (%) [9]: 0%
Population Mitochondria Different-Phenotype (%) [9]: 14%
Population Mitotic Cells (%) [9]: 68%
Population Normal (%) [9]: 96%
Population Pyknosed Nuclei (%) [9]: 5%
Population Tubulin-Different-Phenotype (%) [9]: 17%
Population Apoptotic (%) [10]: 57%
Population Fragmented Nuclei (%) [10]: 16%
Population Healthy Nuclei (%) [10]: 77%
Population Hoechst High Intensity Objects (%) [10]: 15%
Population Mitochondria Different-Phenotype (%) [10]: 27%
Population Mitotic Cells (%) [10]: 42%
Population Normal (%) [10]: 84%
Population Tubulin-Different-Phenotype (%) [10]: 24%
Population Apoptotic (%) [11]: 48%
Population Fragmented Nuclei (%) [11]: 13%
Population Healthy Nuclei (%) [11]: 78%
Population Hoechst High Intensity Objects (%) [11]: 5%
Population Membrane Permeable-Phenotype (%) [11]: 0%
Population Mitochondria Different-Phenotype (%) [11]: 57%
Population Mitotic Cells (%) [11]: 52%
Population Normal (%) [11]: 94%
Population Pyknosed Nuclei (%) [11]: 7%
Population Tubulin-Different-Phenotype (%) [11]: 42%
Population Apoptotic (%) [12]: 82%
Population Fragmented Nuclei (%) [12]: 19%
Population Healthy Nuclei (%) [12]: 61%
Population Hoechst High Intensity Objects (%) [12]: 32%
Population Membrane Permeable-Phenotype (%) [12]: 4%
Population Mitochondria Different-Phenotype (%) [12]: 73%
Population Mitotic Cells (%) [12]: 17%
Population Normal (%) [12]: 67%
Population Pyknosed Nuclei (%) [12]: 19%
Population Tubulin-Different-Phenotype (%) [12]: 38%

O=c1nc2[nH]c3ccccc3nc-2c(=O)[nH]1 [ALLOXAZINE]
Population Apoptotic (%) [1]: 27%
Population Fragmented Nuclei (%) [1]: 8%
Population Healthy Nuclei (%) [1]: 77%
Population Hoechst High Intensity Objects (%) [1]: 8%
Population Membrane Permeable-Phenotype (%) [1]: 0%
Population Mitochondria Different-Phenotype (%) [1]: 44%
Population Mitotic Cells (%) [1]: 72%
Population Normal (%) [1]: 91%
Population Pyknosed Nuclei (%) [1]: 13%
Population Tubulin-Different-Phenotype (%) [1]: 33%
Total Cell Count [1]: 377
Population Apoptotic (%) [2]: 44%
Population Fragmented Nuclei (%) [2]: 4%
Population Healthy Nuclei (%) [2]: 79%
Population Hoechst High Intensity Objects (%) [2]: 7%
Population Mitochondria Different-Phenotype (%) [2]: 66%
Population Mitotic Cells (%) [2]: 55%
Population Normal (%) [2]: 92%
Population Pyknosed Nuclei (%) [2]: 15%
Population Tubulin-Different-Phenotype (%) [2]: 25%
Total Cell Count [2]: 345
Population Apoptotic (%) [3]: 40%
Population Fragmented Nuclei (%) [3]: 10%
Population Healthy Nuclei (%) [3]: 71%
Population Hoechst High Intensity Objects (%) [3]: 5%
Population Membrane Permeable-Phenotype (%) [3]: 0%
Population Mitochondria Different-Phenotype (%) [3]: 53%
Population Mitotic Cells (%) [3]: 59%
Population Normal (%) [3]: 94%
Population Pyknosed Nuclei (%) [3]: 18%
Population Tubulin-Different-Phenotype (%) [3]: 31%
Total Cell Count [3]: 362
Population Apoptotic (%) [4]: 60%
Population Fragmented Nuclei (%) [4]: 8%
Population Healthy Nuclei (%) [4]: 70%
Population Hoechst High Intensity Objects (%) [4]: 15%
Population Mitochondria Different-Phenotype (%) [4]: 67%
Population Mitotic Cells (%) [4]: 40%
Population Normal (%) [4]: 84%
Population Pyknosed Nuclei (%) [4]: 20%
Population Tubulin-Different-Phenotype (%) [4]: 20%
Total Cell Count [4]: 323
Population Apoptotic (%) [5]: 22%
Population Fragmented Nuclei (%) [5]: 10%
Population Healthy Nuclei (%) [5]: 76%
Population Hoechst High Intensity Objects (%) [5]: 4%
Population Membrane Permeable-Phenotype (%) [5]: 0%
Population Mitochondria Different-Phenotype (%) [5]: 24%
Population Mitotic Cells (%) [5]: 77%
Population Normal (%) [5]: 95%
Population Pyknosed Nuclei (%) [5]: 12%
Population Tubulin-Different-Phenotype (%) [5]: 19%
Total Cell Count [5]: 504
Population Apoptotic (%) [6]: 33%
Population Fragmented Nuclei (%) [6]: 7%
Population Healthy Nuclei (%) [6]: 83%
Population Hoechst High Intensity Objects (%) [6]: 7%
Population Mitochondria Different-Phenotype (%) [6]: 41%
Population Mitotic Cells (%) [6]: 66%
Population Normal (%) [6]: 92%
Population Pyknosed Nuclei (%) [6]: 8%
Population Tubulin-Different-Phenotype (%) [6]: 12%
Total Cell Count [6]: 391
Population Apoptotic (%) [7]: 27%
Population Fragmented Nuclei (%) [7]: 9%
Population Healthy Nuclei (%) [7]: 77%
Population Hoechst High Intensity Objects (%) [7]: 6%
Population Membrane Permeable-Phenotype (%) [7]: 0%
Population Mitochondria Different-Phenotype (%) [7]: 34%
Population Mitotic Cells (%) [7]: 72%
Population Normal (%) [7]: 93%
Population Pyknosed Nuclei (%) [7]: 12%
Population Tubulin-Different-Phenotype (%) [7]: 21%
Total Cell Count [7]: 491
Population Apoptotic (%) [8]: 50%
Population Healthy Nuclei (%) [8]: 72%
Population Hoechst High Intensity Objects (%) [8]: 15%
Population Mitochondria Different-Phenotype (%) [8]: 48%
Population Mitotic Cells (%) [8]: 50%
Population Normal (%) [8]: 84%
Population Pyknosed Nuclei (%) [8]: 17%
Population Tubulin-Different-Phenotype (%) [8]: 16%
Total Cell Count [8]: 371
Population Apoptotic (%) [9]: 32%
Population Fragmented Nuclei (%) [9]: 14%
Population Healthy Nuclei (%) [9]: 77%
Population Hoechst High Intensity Objects (%) [9]: 3%
Population Membrane Permeable-Phenotype (%) [9]: 1%
Population Mitochondria Different-Phenotype (%) [9]: 18%
Population Mitotic Cells (%) [9]: 67%
Population Normal (%) [9]: 96%
Population Pyknosed Nuclei (%) [9]: 8%
Population Tubulin-Different-Phenotype (%) [9]: 13%
Total Cell Count [9]: 773
Population Apoptotic (%) [10]: 27%
Population Fragmented Nuclei (%) [10]: 11%
Population Healthy Nuclei (%) [10]: 82%
Population Hoechst High Intensity Objects (%) [10]: 4%
Population Membrane Permeable-Phenotype (%) [10]: 0%
Population Mitochondria Different-Phenotype (%) [10]: 26%
Population Mitotic Cells (%) [10]: 72%
Population Normal (%) [10]: 95%
Population Pyknosed Nuclei (%) [10]: 6%
Population Tubulin-Different-Phenotype (%) [10]: 12%
Total Cell Count [10]: 636
Population Apoptotic (%) [11]: 29%
Population Fragmented Nuclei (%) [11]: 15%
Population Healthy Nuclei (%) [11]: 76%
Population Hoechst High Intensity Objects (%) [11]: 3%
Population Membrane Permeable-Phenotype (%) [11]: 0%
Population Mitochondria Different-Phenotype (%) [11]: 17%
Population Mitotic Cells (%) [11]: 70%
Population Normal (%) [11]: 96%
Population Pyknosed Nuclei (%) [11]: 7%
Population Tubulin-Different-Phenotype (%) [11]: 11%
Total Cell Count [11]: 700
Population Apoptotic (%) [12]: 48%
Population Fragmented Nuclei (%) [12]: 14%
Population Healthy Nuclei (%) [12]: 78%
Population Hoechst High Intensity Objects (%) [12]: 4%
Population Mitochondria Different-Phenotype (%) [12]: 28%
Population Mitotic Cells (%) [12]: 51%
Population Normal (%) [12]: 95%
Population Pyknosed Nuclei (%) [12]: 6%
Population Tubulin-Different-Phenotype (%) [12]: 14%
Total Cell Count [12]: 531
